Values belong to the molecule of their own block, whether it stands above or below them. Active and inactive are the calls of the source. The rule behind the calls is not given here.
How the values were obtained:
[1] = system: Rattus norvegicus; assay: Compound was tested for its activity in bET-1 pressor test following intravenous administration; assay type: functional
[2] = system: Rattus norvegicus; assay: Compound was tested for its activity in bET-1 pressor test following oral administration; assay type: functional
Method in brief: (§1)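 Conscious normotensive rats challenged iv with big ET-1 (1.0 nmol/kg). A control response was obtained after vehicle. Compound was then given orally, and bET-1 was re-injected iv at 15, 105 and 195 min after dosing. Mean blood pressure followed up to 3 h, with area over curve used as read-out; n = 4 per dose.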

[3] = system: Rattus norvegicus; assay: Compound was tested for its activity in Ang II pressor test following oral administration; NE = No effect; assay type: functional, organism-based
Method in brief: (§2)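 Conscious normotensive rats carrying carotid artery and jugular vein catheters. […] Compound was given by oral gavage, and rats were rechallenged with Ang II at intervals up to 240 min. Percent inhibition taken from the maximum blood pressure rise before versus after drug; n = 4 per dose.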

[4] = system: Rattus norvegicus; assay: Compound was tested for its activity in Ang II pressor test following intravenous administration; NE = No effect; assay type: functional, organism-based
[5] = molecular target: T1, Type-1 angiotensin II receptor B (Rattus norvegicus, UniProt P29089); assay: Compound was evaluated for its binding affinity towards rat Angiotensin II receptor, type 1
T1 sequence (P29089 whole entry): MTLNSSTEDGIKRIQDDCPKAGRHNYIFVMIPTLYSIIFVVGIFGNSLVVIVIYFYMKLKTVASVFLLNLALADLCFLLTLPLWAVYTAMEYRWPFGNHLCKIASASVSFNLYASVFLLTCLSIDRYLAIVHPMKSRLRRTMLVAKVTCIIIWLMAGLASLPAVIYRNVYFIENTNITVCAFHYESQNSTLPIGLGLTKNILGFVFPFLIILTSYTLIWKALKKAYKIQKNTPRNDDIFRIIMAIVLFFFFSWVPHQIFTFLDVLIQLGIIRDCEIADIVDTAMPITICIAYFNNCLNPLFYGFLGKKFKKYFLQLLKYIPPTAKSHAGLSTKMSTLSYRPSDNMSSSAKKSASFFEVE
Method in brief: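 Rat aortic smooth muscle cells grown 48 h to 90% confluency in HEPES-buffered DMEM with 10% FCS. Assayed in DMEM with 0.1% BSA and 0.01% sodium azide, using 0.2 nM [125I]-Sar-Ile-angiotensin II and increasing compound. Nonspecific binding defined with 10 µM Ang II. Incubated 2 h at room temperature with shaking, washed with cold PBS, lysed in 1% Triton X-100, gamma-counted. IC50 obtained by curve fitting.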

[6] = A dose of 10 (umol/kg) was administered pre orally to rat and plasma concentration was reported (mean+/-SD); assay type: ADME, organism-based; set-up: dose 10 umol/kg, route oral; details: po
Method in brief: (§3)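 Male rats dosed at 10 µmol/kg, iv or po (n = 6 per route). Plasma exposure followed to give AUC0-∞, clearance, Vss, t1/2 and MRT (iv), and Cmax, Tmax, t1/2, MRT, AUC and oral bioavailability (po). Values reported as mean ± SD.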

[7] = system: Rattus norvegicus; assay: Compound was tested for its activity in Ang II pressor test following oral administration; assay type: functional; method in brief: as §2
[8] = Pharmacokinetic parameter Plasma clearance determined after intravenous administration at a dose of 10 (umol/kg) (mean+/-SD); assay type: ADME, organism-based; method in brief: as §3
[9] = Pharmacokinetic parameter Area under curve reported following peroral administration at a dose of 10 (umol/kg) (mean+/-SD); assay type: ADME; details: po; method in brief: as §3
[10] = Pharmacokinetic parameter Area under curve reported following intravenous administration at a dose of 10 (umol/kg) (mean+/-SD); assay type: ADME; method in brief: as §3
[11] = Pharmacokinetic parameter Volume of distribution was determined in rat following i.v. administration of a dose of 10 (umol/kg) (mean+/-SD); assay type: ADME, organism-based; details: in vivo, iv, read-out: Vss; method in brief: as §3
[12] = Pharmacokinetic parameter MRT value determined in rat at a dose of 10(umol/kg) following peroral administration (mean+/-SD); assay type: ADME, organism-based; details: in vivo, po; method in brief: as §3
[13] = half life was determined in rat at a dose of 10 (umol/kg) following intravenous administration (mean+/-SD); assay type: ADME, organism-based; details: in vivo; method in brief: as §3
[14] = A dose of 10(umol/kg) was administered orally to rat and Tmax value was determined (mean+/-SD); assay type: ADME, organism-based; details: in vivo, po; method in brief: as §3
[15] = Pharmacokinetic parameter MRT value was determined in rat at a dose of 10(umol/kg) following intravenous administration (mean+/-SD); assay type: ADME, organism-based; details: in vivo; method in brief: as §3
[16] = system: Rattus norvegicus; assay: (§4) Compound was tested for its activity in Ang II pressor test following intravenous administration; assay type: ADME, organism-based
[17] = A dose of 10(umol/kg) was administered orally to rat and % bioavailability was determined; assay type: ADME, organism-based; details: in vivo, po, read-out: Bioavailabiility; method in brief: as §3
[18] = half life was determined in rat at a dose of 10 (umol/kg) following peroral administration (mean+/-SD); assay type: ADME, organism-based; details: in vivo, po; method in brief: as §3
[19] = system: Rattus norvegicus; assay: as §4; assay type: functional
[20] = system: Rattus norvegicus; assay: Compound was tested for its activity in bET-1 pressor test following oral administration; NE = No effect; assay type: functional, organism-based; method in brief: as §1
[21] = system: Rattus norvegicus; assay: Compound was tested for its activity in bET-1 pressor test following intravenous administration; NE = No effect; assay type: functional, organism-based
[22] = molecular target: T2, Type-1 angiotensin II receptor (Homo sapiens, UniProt P30556); assay: Compound was evaluated for inhibitory activity against human Angiotensin II receptor, type 1
T2 sequence (P30556 whole entry): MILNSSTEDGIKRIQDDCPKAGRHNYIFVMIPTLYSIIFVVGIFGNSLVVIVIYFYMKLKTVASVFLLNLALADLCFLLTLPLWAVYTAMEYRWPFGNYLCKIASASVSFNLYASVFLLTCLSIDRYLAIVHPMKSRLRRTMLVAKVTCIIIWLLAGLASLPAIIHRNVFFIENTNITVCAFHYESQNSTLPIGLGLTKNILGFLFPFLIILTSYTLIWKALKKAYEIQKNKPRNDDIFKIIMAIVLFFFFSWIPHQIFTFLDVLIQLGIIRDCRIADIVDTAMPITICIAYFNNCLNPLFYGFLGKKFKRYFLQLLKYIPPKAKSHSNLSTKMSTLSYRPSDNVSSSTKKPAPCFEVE
Method in brief: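 Human recombinant AT1 receptor membranes in 50 mM Tris-HCl pH 7.4 with 10 mM MgCl2, 1 mM EDTA and 0.1% BSA. Incubated with 0.2 nM [125I]-Sar-Ile-angiotensin II and increasing compound concentrations, 60 min at 37 °C. Nonspecific binding defined with 10 µM angiotensin II. Bound and free label separated, then gamma-counted.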

[23] = molecular target: T3, Endothelin-1 receptor (Homo sapiens, UniProt P25101); assay: Compound was evaluated for its binding affinity towards human Endothelin A receptor
T3 sequence (P25101 whole entry): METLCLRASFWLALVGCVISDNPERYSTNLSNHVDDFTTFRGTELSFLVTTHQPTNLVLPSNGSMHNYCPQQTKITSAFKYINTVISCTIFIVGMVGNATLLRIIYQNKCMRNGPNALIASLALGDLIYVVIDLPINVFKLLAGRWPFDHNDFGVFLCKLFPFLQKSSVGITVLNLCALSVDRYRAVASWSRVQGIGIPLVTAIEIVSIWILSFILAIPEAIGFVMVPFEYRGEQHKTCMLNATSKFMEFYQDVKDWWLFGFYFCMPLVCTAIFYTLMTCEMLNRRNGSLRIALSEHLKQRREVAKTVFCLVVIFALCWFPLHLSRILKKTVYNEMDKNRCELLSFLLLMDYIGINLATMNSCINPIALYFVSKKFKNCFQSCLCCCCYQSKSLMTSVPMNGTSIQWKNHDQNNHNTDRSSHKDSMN
Method in brief: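 CHO-K1 cells expressing human ETA receptor, seeded 1.8×10^4 cells/well 24 h before assay. Binding run in 50 mM Tris pH 7.4 with 1% BSA and 2 µM phosphoramidon, using 0.25 nM [125I]-ET-1 and competing drug. Nonspecific binding defined with 500 nM ET-1. Incubated 4 h at 4 °C with shaking, washed, cells dissolved in 0.5 N NaOH, gamma-counted.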

Compound: Cc1noc(NS(=O)(=O)c2ccccc2-c2ccc(-c3ncco3)cc2)c1C
ED50 [1]: 0.9 µmol/kg
ED50 [2]: 10 µmol/kg
NE [3]: inactive
NE [4]: inactive
Ki [5]: > 10000 nM

Compound: CCCCC1=NC2(CCCC2)C(=O)N1Cc1ccc(-c2ccccc2-c2nnn[nH]2)cc1 [IRBESARTAN]
ED50 [19]: 0.3 µmol/kg
ED50 [7]: 16 µmol/kg
Ki [5]: 0.8 nM
Activity [20]: inactive
NE [21]: inactive

Compound: CCCc1cc(Cn2c(CC)nc3c(C)cc(C)nc32)ccc1OC(C(=O)NS(=O)(=O)c1ccc(C(C)C)cc1)c1ccc2c(c1)OCO2 (stereo not drawn)
IC50 [22]: 13 nM

The next lines start with results.

Cmax [6]: 3.1 µM
clearance [8]: 3.8 mL/min/kg
AUC [9]: 19 µM·h
AUC [10]: 50 µM·h
Vd [11]: 1.4 L/kg
MRT [12]: 5 h
half-life [13]: 5.5 h
Tmax [14]: 0.7 h
MRT [15]: 6.4 h
bioavailability [17]: 38%
half-life [18]: 3 h
Compound: CCCCC1=NC2(CCCC2)C(=O)N1Cc1ccc(-c2ccccc2S(=O)(=O)Nc2onc(C)c2C)c(CN2CCC(C)(C)C2=O)c1 [BMS-248360]
ED50 [1]: 2.1 µmol/kg
ED50 [2]: 26 µmol/kg
ED50 [7]: 39 µmol/kg
ED50 [16]: 1.4 µmol/kg

Ki [23]: 39 nM
Ki [5]: 4.7 nM
Compound: CCCCC1=NC2(CCCC2)C(=O)N1Cc1ccc(-c2ccccc2S(=O)(=O)Nc2onc(C)c2C)cc1

— ChEMBL document CHEMBL1135999, “Discovery of N-isoxazolyl biphenylsulfonamides as potent dual angiotensin II and endothelin A receptor antagonists” (J Med Chem, 2002)
